OX1R antag-1: antagonists of human orexin 1 receptor. O43613. CHO/OX1R cells, Fluo-8 calcium fluorescence, orexin A. inhibition, % at 5 µM. 330,000 compounds, 0.43% hits;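 active means inhibition above its plate's threshold, mean inhibition of all tested compounds on the plate plus 3 SD, cut at about 37% in these data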;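 further: 0% = orexin A challenge wells and 100% = SB-334867-A antagonist wells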
Target sequence (O43613 whole entry, looked up): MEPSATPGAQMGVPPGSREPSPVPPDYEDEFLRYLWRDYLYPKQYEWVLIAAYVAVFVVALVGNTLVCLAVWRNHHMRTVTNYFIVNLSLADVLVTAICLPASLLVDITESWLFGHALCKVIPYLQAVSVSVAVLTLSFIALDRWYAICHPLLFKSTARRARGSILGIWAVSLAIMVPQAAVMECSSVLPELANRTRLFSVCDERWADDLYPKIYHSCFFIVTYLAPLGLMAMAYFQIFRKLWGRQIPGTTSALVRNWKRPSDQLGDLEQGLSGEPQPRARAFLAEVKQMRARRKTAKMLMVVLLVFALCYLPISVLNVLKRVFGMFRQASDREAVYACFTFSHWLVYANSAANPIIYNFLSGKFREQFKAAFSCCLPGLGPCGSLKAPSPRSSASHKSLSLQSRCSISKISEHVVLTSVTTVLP
OX1R antag-2: antagonists of human orexin 1 receptor (OX1R). OX1R-expressing cells, FRET antagonist read-out. inhibition, % at 6.6 µM. 330,000 compounds, 1.8% hits. AID 485270; in the data active means inhibition mostly above about 38%, no sharp cut-off; inactive means mostly below about 40%;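 further: 0% = agonist challenge alone and 100% = reference antagonist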
CHO parental Ca: signal in parental CHO cells, OX1R antagonist counter-screen; 330,000 compounds, 0.63% hits; inhibition, % at 5.6 µM; parental CHO-K1, ATP-induced calcium, Fluo-8 fluorescence;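 active means inhibition above that plate's mean sample inhibition plus 3 SD, cut at about 26% in these data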;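 further: 0% = ATP-challenged DMSO wells and 100% = DMSO wells without ATP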
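material = parental CHO cells | also added = ATP as calcium-mobilizing challenge | dosing = single point at 5.6 µM | detection = intracellular calcium via Fluo-8 no-wash fluorescent dye | read-out = % inhibition | benchmarks = low control ATP plus DMSO, high control DMSO only | repeats = one well per compound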
TAAR1 ag: agonists of human TAAR1. activation, % at 3 µM. 360,000 compounds, 0.99% hits. CHO RD-HGA16 TAAR1, Fluo-8 calcium fluorescence; vehicle wells 0%, saturating PEA agonist 100%;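 active means activation above the mean activation of all test compounds in the run plus 3 SD, cut at about 38% in these data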
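Test system: RD-HGA16 (CHO) cells co-expressing Gα16 and hTAAR1 | Doses: Single dose, 3 µM | Schedule: 17-24 h seeding, 75 min 37 °C dye, 30 min RT | Evaluation: % activation from peak over basal fluorescence ratio, DMSO-to-PEA scaled | Technique: Kinetic Fluo-8 calcium fluorescence | Benchmarks: Low control DMSO, high control PEA (EC100)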
GPR7 antag: antagonists of human GPR7 (neuropeptides B/W receptor 1); P48145; GPR7-expressing cells, fluorescence antagonist assay; inhibition, % at 4.4 µM; 290,000 compounds, 1.1% hits; in the data active means inhibition above about 16%, passing the limit was not always enough;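 further: cells stimulated with the agonist NPW; 0% = agonist with vehicle and 100% = vehicle without agonist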
Target sequence (P48145 whole entry, looked up): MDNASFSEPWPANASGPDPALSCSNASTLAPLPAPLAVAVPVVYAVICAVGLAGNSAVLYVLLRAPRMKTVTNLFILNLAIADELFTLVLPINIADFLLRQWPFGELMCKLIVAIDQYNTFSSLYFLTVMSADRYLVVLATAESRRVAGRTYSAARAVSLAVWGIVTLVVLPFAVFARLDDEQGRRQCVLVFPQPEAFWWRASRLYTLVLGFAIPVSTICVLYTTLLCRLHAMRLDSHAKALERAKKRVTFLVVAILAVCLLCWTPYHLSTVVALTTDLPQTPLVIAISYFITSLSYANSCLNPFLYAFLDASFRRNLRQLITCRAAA
TAAR1 antagonist: human TAAR1 antagonism; Q96RJ0; CHO RD-HGA16 TAAR1, Fluo-8 calcium fluorescence, antagonist; inhibition, % at 3 µM; 360,000 compounds, 1.5% hits;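 active means inhibition above a per-plate cutoff, the mean inhibition of test compounds on that plate plus 3 SD, cut at about 49% in these data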;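 further: 0% = DMSO plus EC80 beta-PEA response and 100% = DMSO alone without agonist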
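Assay system: CHO-derived RD-HGA16 cells stably expressing human TAAR1 plus Gα16. Timing: 140 s kinetic read after compound, 140 s after agonist. Technique: kinetic Fluo-8 calcium fluorescence measurement. Measure: % inhibition of agonist calcium response.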
GPR7 antag cf: confirmation of human GPR7 antagonists | shares compounds with GPR7 antag | GPR7-expressing cells, calcium fluorescence antagonist mode | inhibition, % at 4.4 µM | 2,400 compounds, 52% hits; in the data active means inhibition above about 24%;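 further: stimulated with the GPR7 agonist NPW; 0% = agonist plus vehicle and 100% = vehicle alone without agonist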
MCHR1 antagonist: counter-screen for GPR7 antagonists: antagonists of human MCHR1. shares compounds with GPR7 antag. MCHR1-expressing cells, fluorescence antagonist assay. inhibition, % at 4.4 µM. 2,400 compounds, 62% hits. AID 2148;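 further: 0% = vehicle with agonist and 100% = vehicle without agonist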
TAAR1 nonsel count: nonselective antagonist in TAAR1 antagonist counter-screen; shares compounds with TAAR1 antagonist; counterscreen cell line, calcium fluorescence, antagonist mode; inhibition, % at 3 µM; 2,400 compounds, 77% hits; AID 651780;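 further: CHO-Ga16 host cells stimulated with ATP at an EC80 level; 0% = agonist EC80 plus vehicle and 100% = vehicle without agonist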
TAAR1 ant conf: confirmation of human TAAR1 antagonists; shares compounds with TAAR1 antagonist; TAAR1-expressing cells, fluorescence antagonist read-out; 2,400 compounds, 40% hits; AID 651785; inhibition, % at 3 µM; in the data active means inhibition above about 49%;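 further: CHO-Ga16 host cells challenged with agonist PEA near its EC80; 0% = agonist at EC80 plus vehicle and 100% = vehicle with no agonist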
Ga16 ag counter-1: nonselective Ga16 agonism, counter-screen; shares compounds with TAAR1 antagonist; Ga16-expressing cells, calcium fluorescence, agonist counterscreen; activation, % at 3 µM; 2,400 compounds, 18% hits; AID 651953; in the data active means activation above about 12%;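 further: 0% = vehicle wells and 100% = saturating stimulus response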
TAAR1 ag count: TAAR1 agonism, antagonist counter-screen | shares compounds with TAAR1 antagonist | hTAAR1 cell line, fluorescence activation, agonist mode | activation, % at 3 µM | 2,400 compounds, 2% hits | AID 651955; in the data active means activation above about 37%;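 further: CHO cells stably expressing TAAR1 with calcium dye readout; 0% = DMSO vehicle and 100% = full agonist response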
TAAR1 ag confirm: confirmation of human TAAR1 agonists. 2,400 compounds, 82% hits. AID 651783. CHO RD-HGA16 TAAR1, Fluo-8 calcium fluorescence; scaled: DMSO 0%, maximal phenethylamine 100%. shares compounds with TAAR1 ag. activation, % at 3 µM;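 active means activation above a cutoff set at the run's mean compound activation plus 3 SD, cut at about 39% in these data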
Ga16 ag counter-2: nonselective agonist in parental cells, TAAR1 agonist counter-screen; CHO-Ga16 parental, Fluo-8 calcium fluorescence; normalized to maximal ATP response, DMSO zero; 2,400 compounds, 50% hits; activation, % at 3 µM; shares compounds with TAAR1 ag;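 active means activation above the run cutoff, the mean activation over all tested wells plus 3 SD, cut at about 12% in these data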;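 further: 0% = DMSO wells and 100% = maximal ATP response on the peak over basal ratio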
TAAR1 desens: TAAR1 response desensitization, agonist counter-screen; inhibition, % at 3 µM; shares compounds with TAAR1 ag; 2,400 compounds, 46% hits; CHO RD-HGA16 hTAAR1, Fluo-8 calcium, beta-PEA response inhibition;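 active means inhibition above the run cutoff, the mean inhibition of all test compounds plus 3 SD, cut at about 49% in these data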;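 further: beta-PEA stimulus applied at its EC80; loss of beta-PEA calcium signal after compound pretreatment read as receptor desensitization; 0% = DMSO with beta-PEA at EC80 and 100% = DMSO alone without agonist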
Ga16 nonsel ant: nonselective Ga16 antagonist in TAAR1 agonist counter-screen; shares compounds with TAAR1 ag; CHO-Ga16 ATP-induced calcium, Fluo-8 fluorescence; inhibition, % at 3 µM; 2,400 compounds, 39% hits; AID 651952;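 active means inhibition above the plate's mean compound inhibition plus 3 SD, computed per plate, cut at about 22% in these data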;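 further: 0% = EC80 ATP with DMSO and 100% = DMSO wells without ATP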
* hit, by the source's call; nt = not tested or not shown; ! = repeats disagree. Most compounds without a hit are left out; they make up all but 4.6% or so of the library. Unless noted, no stated cut-off is given here; in the data, active means inhibition above about 22%; inactive means the rest.

SMILES	OX1R antag-1	OX1R antag-2	CHO parental Ca	TAAR1 ag	GPR7 antag	TAAR1 antagonist	GPR7 antag cf	MCHR1 antagonist	TAAR1 nonsel count	TAAR1 ant conf	Ga16 ag counter-1	TAAR1 ag count	others
CN1CCN(c2ccc(S(=O)(=O)N3CCCCC3)cc2NC(=O)Cc2ccc(Cl)cc2)CC1	-5.5	8.2	4.7	57.0*	25.1*	24.1	50.0*	53.5*	nt	nt	nt	nt	TAAR1 ag confirm=35.6;Ga16 ag counter-2=27.9*;TAAR1 desens=22.7;Ga16 nonsel ant=21.9*
Cc1cc(C)cc(NC(=O)C2CCCCN2S(=O)(=O)c2ccccc2)c1 (configuration not stated)	nt	nt	nt	-2.4	nt	-7.7	nt	nt	nt	nt	nt	nt
CN1/C(=C\C(=O)COC(=O)Cn2nnc(-c3ccccc3)n2)C(C)(C)c2ccccc21	36.6	31.2	54.1*	9.2	25.9*	51.6*	17.8	38.2*	44.0*	39.4	7.0	-0.1
COc1ccc(OC)c(NC(=O)c2cccc(N3C(=O)C4C5C=CC(C6CC56)C4C3=O)c2)c1 (configuration not stated)	-31.0	9.0	-7.0	11.0	24.1*	75.0*	21.8	69.4*	46.2*	61.9*	13.2*	10.2
CCOC(=O)C(C)On1c(-c2ccccc2)nc2ccc([N+](=O)[O-])cc21 (configuration not stated)	-22.5	19.0	-41.9	0.7	nt	12.6	nt	10.4	nt	nt	nt	nt
O=C(Nc1nc(-c2ccc(S(=O)(=O)N3CCOCC3)cc2)cs1)c1ccccc1	-0.3	15.8	-2.6	13.2	33.5*	59.5*!	61.0*	76.2*	28.1*	50.1*	10.7	6.5
Cc1c(C(=O)N2CCN(c3ccc(F)cc3)CC2)sc2ncnc(N3CCN(c4ccccn4)CC3)c12	-8.2	26.4	-2.1	9.6	22.6*	70.0*	15.8	69.5*	29.3*	47.2	9.3	7.7
Nc1nncn1C(=O)CCCOc1ccccc1	-4.1	20.9	-5.9	2.1	-7.5	-11.8	nt	nt	nt	nt	nt	nt
O=C(COC(=O)c1cnccn1)NCCc1ccc(Cl)cc1Cl	-6.5	-2.1	-7.0	-1.1	-16.2	-11.5	nt	nt	nt	nt	nt	nt
CS(=O)(=O)Nc1ccccc1NS(C)(=O)=O	10.3	3.0	-13.1	0.7	-10.2	-39.4	nt	nt	nt	nt	nt	nt
CC(=O)N1CCN(c2ccccc2NC(=O)COc2ccccc2C)CC1	-24.8	7.6	-17.7	4.5	13.7	28.2	nt	nt	nt	nt	nt	nt
O=C(/C=C\c1ccco1)Nc1nc(-c2ccccc2)cs1	-8.6	9.5	-6.1	0.8	-2.6	-42.2	nt	nt	nt	nt	nt	nt
CC1(C)CC(C(CCN(Cc2ccccc2)C(=O)c2ccco2)c2ccc(F)cc2)CCO1 (configuration not stated)	-2.9	8.2	-10.5	4.5	31.1*	73.0*	37.2*	60.5*	40.9*	54.2*	5.5	0.4
O=C(Nc1cccc(C(F)(F)F)c1)C(SCCO)c1ccccc1 (configuration not stated)	-11.2	13.8	-9.5	6.1	-3.6	7.2	nt	nt	nt	nt	nt	nt
CCOC(=O)c1ccc(NC(=O)c2cccc(S(=O)(=O)N3CCOCC3)c2)cc1	27.5	45.9	33.0*	22.9	23.8*	62.2*	21.3	74.8*	33.7*	47.9	13.8*	11.9
O=C(Nc1ccc2c(c1)CCCN2C(=O)c1cccs1)c1c(F)cccc1Cl	-17.8	13.5	-8.0	1.4	25.9*	59.3*	16.0	40.6*	22.0*	43.4	7.7	13.2
CCCCCCCNC(=O)C1(CC2CC(c3cccc(Br)c3)=NO2)CCN(C(=O)CCCCCBr)CC1 (configuration not stated)	-34.5	5.9	-31.3	14.0	nt	8.9	nt	nt	nt	nt	nt	nt
O=C(CSc1nc2ccc(NC(=O)CSc3nnnn3Cc3ccccc3)cc2s1)Nc1ccccc1	5.7	22.5	11.3	1.1	-8.4	28.4	nt	nt	nt	nt	nt	nt
CCCn1c(NC(=O)c2ccco2)nc2ccccc21	-21.4	6.9	-14.4	0.3	-4.0	5.7	nt	nt	nt	nt	nt	nt
CN(C(=O)COC(=O)c1ccccc1OCc1ccc(Cl)cc1)c1c(N)n(Cc2ccccc2)c(=O)[nH]c1=O	-1.9	9.2	-5.2	1.4	nt	-5.2	nt	nt	nt	nt	nt	nt
CC(C)(C)C(=O)Nc1ccc(Sc2ccc([N+](=O)[O-])cc2)cc1	24.3	25.7	10.2	5.7	24.7*	91.4*	23.1	69.5*	48.7*	60.4*	8.2	1.7
CC1(c2ccc(OC(F)F)cc2)NC(=O)N(CC(=O)Nc2ccc3c(c2)OCO3)C1=O (configuration not stated)	37.6	-2.3	40.3*	110.1*	78.3*	51.4*	82.5*	81.8*	nt	nt	nt	nt	TAAR1 ag confirm=106.7*;Ga16 ag counter-2=73.2*;TAAR1 desens=86.9*;Ga16 nonsel ant=62.3*
COc1ccc(OC)c(S(=O)(=O)N2CCC(C(=O)NC3CCCC3)CC2)c1	-15.7	14.7	-3.6	0.1	-8.4	-14.7	nt	nt	nt	nt	nt	nt
COc1cc(-c2noc(C)c2/C=C/c2cccc([N+](=O)[O-])c2)cc(OC)c1OC	0.5	16.8	-7.3	10.6	35.4*	73.8*	45.6*	65.5*	28.4*	42.4	2.0	0.0
CCOC(=O)c1cc(-c2ccccc2)nc2c1c(C)nn2-c1ccccn1	-36.2	6.9	-25.9	15.7	45.9*	53.2*	27.9*	33.5*	21.6*	28.0	8.0	14.0

Assay outcomes deposited in PubChem by The Scripps Research Institute Molecular Screening Center.
